The record followed here is ChEMBL document CHEMBL1144824, “Oximes: metabolic activation and structure-allergenic activity relationships” (J Med Chem, 2008).

Series [1] concerns Mus musculus. Kind of series: Dermal toxicity in CBA/Ca mouse assessed as skin sensitization stimulation index by measuring increase in [3H]thymidine incorporation at 0.1% w/v administered on ear dorsum by local lymph node assay relative to control. It is filed as organism-based, Skin of body. Particulars: in vivo, topical_or_ocular. In a few lines: (§1)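 Female CBA/Ca mice, 8 weeks, n = 3 or 4 per group, 25 µL of test compound in vehicle per OECD 429 LLNA; vehicle-only controls. Day 5: 250 µL PBS with 20 µCi [3H]thymidine i.v. After 5 h, draining auricular nodes were pooled per group, cells suspended and counted by β-scintillation. SI = mean dpm/node of test group over control; SI above 3 counted positive.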
(Incorporation of labelled thymidine or its analogues reports DNA synthesis.)

For series [2], the system named is Mus musculus. The experiment in a line: Dermal toxicity in CBA/Ca mouse assessed as skin sensitization stimulation index by measuring increase in [3H]thymidine incorporation at 1% w/v administered on ear dorsum by local lymph node assay relative to control. Particulars: in vivo, topical_or_ocular. It is filed as organism-based, Skin of body. In a few lines: as §1

Series [3] has as its system Mus musculus. Kind of series: Dermal toxicity in CBA/Ca mouse assessed as skin sensitization stimulation index by measuring increase in [3H]thymidine incorporation at 5% w/v administered on ear dorsum by local lymph node assay relative to control. It is filed as organism-based, Skin of body. Particulars: in vivo, topical_or_ocular. In a few lines: as §1
A short description of series [4]: Dermal toxicity in CBA/Ca mouse assessed as skin sensitization stimulation index by measuring increase in [3H]thymidine incorporation at 10% w/v administered on ear dorsum by local lymph node assay relative to control. Particulars: in vivo, topical_or_ocular. Further details: species or system Skin of body. In a few lines: as §1
Series [5] deals with Mus musculus. The experiment in a line: Dermal toxicity in CBA/Ca mouse assessed as skin sensitization stimulation index by measuring increase in [3H]thymidine incorporation at 20% w/v administered on ear dorsum by local lymph node assay relative to control. It is filed as organism-based, Skin of body. Particulars: in vivo, topical_or_ocular. In a few lines:
as §1

The species named for series [6] is Mus musculus. Kind of series: Dermal toxicity in CBA/Ca mouse assessed as drug level inducing 3 times increase in skin sensitization stimulation index by measuring [3H]thymidine incorporation relative to control. It is filed as organism-based. Particulars: in vivo. In a few lines: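 Local lymph node assay per OECD Guideline 429 in female CBA/Ca mice, 8 weeks old, groups of 3 or 4. Each mouse got 25 µL of test compound in vehicle; controls got vehicle alone. Five days after first treatment, mice were dosed i.v. with 20 µCi [3H]thymidine in PBS. Auricular lymph nodes were pooled per group 5 h later and counted by β-scintillation. Value is the concentration giving SI (test/control) of 3.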

Where only a bound is given, the exact number is not on record here.

Take `CC1=CCCC/C1=N\O`: the Activity was determined as 1 in series [1]; 2.36 in series [2]; 5.03 in series [3]; 7.91 in series [4]; 11.3 in series [5]; 160 mM in series [6].
Take `O/N=C\c1ccccc1`: the Activity in series [1] is 1.75; in series [2] it was 1.8; in series [3], 1.55; in series [4], 2.33; in series [5], 2.56; in series [6], above 1700 mM.
Turning to `O/N=C1/C=CCCC1`, the Activity was found to be 1.54 in series [1], 4.1 in series [2], 7.6 in series [3] and 55 mM in series [6].
As for `CC1=C/C(=N/O)CCC1`, the Activity turned out to be 0.76 in series [1]; 2.1 in series [2]; 5.06 in series [3]; 5.34 in series [4]; 7.3 in series [5]; 180 mM in series [6].
Take `C/C=C/C(CC)=N/O`: the Activity is 0.99 in series [1]; 0.99 in series [2]; 1.69 in series [3]; 3.34 in series [4]; 6.62 in series [5]; 790 mM in series [6].
In the case of `CC1=C(C)/C(=N/O)CCC1`, the Activity in series [1] is 1.1; in series [2] it was 1.24; in series [3] it was 1.43; in series [4], 1.16; in series [5], 1.3; in series [6], above 1400 mM.
Take `ON=C1CCCCC1` [CYCLOHEXANONE OXIME]: the Activity is 0.96 in series [1]; 0.9 in series [2]; 0.77 in series [3]; 1.17 in series [4]; 0.84 in series [5]; above 1800 mM in series [6].
